Results of several laboratories.
Protocols differ between the studies behind these lines.
Effect on: cell growth or viability

CCCS(=O)(=O)Nc1ccc(F)c(C(=O)c2c[nH]c3ncc(Cl)cc23)c1F
EC50 (A-375): 30 nM

COc1cc2c(cc1OS(N)(=O)=O)CC[C@@H]1[C@@H]2CC[C@]2(C)[C@@H](OS(N)(=O)=O)CC[C@@H]12
GI50 (MDA-MB-231): 290 nM

C/C1=C/C(=O)O[C@@H]2C[C@@H](CC[C@H](C)/C=C\C=C\CC1)O[C@@](OCCc1ccccc1)([C@@H]1CSC(=O)N1)C2
IC50 (MDA-MB-231; MTT; 72 h): 2.71 µM

N.N.[Cl][Pt][Cl]
EC50 (A-375; SRB): 1200 nM

C/C1=C/C(=O)O[C@@H]2C[C@@H](CC[C@H](C)/C=C\C=C\CC1)O[C@@](O)([C@@H]1CSC(=O)N1)C2
IC50 (MDA-MB-231; MTT; 72 h): 4.19 µM

O=C(c1cccc(F)c1)c1c[nH]c2ncc(-c3ccc(N4CCNCC4)nc3)cc12
viability (MRC5; MTT; 10 µM, 48 h): 66.2%

[Cl-].[Cl-].[Co+2]
IC50 (BEL-7404; MTT; 48 h): > 150 µM

CO[C@]1([C@@H]2CSC(=O)N2C2CCCC2)C[C@H]2C[C@@H](CC[C@H](C)/C=C\C=C\CC/C(C)=C\C(=O)O2)O1
IC50 (MDA-MB-231; MTT; 72 h): 5.07 µM

C1COCCN1.COc1ccc(/C=C\c2cc(I)c(OC)c(I)c2)cc1OP(=O)(O)O
GI50 (KM-20L2; SRB; 48 h): > 1 µg/mL

O=C(c1ccc(F)cc1)c1c[nH]c2ncc(-c3ccc(N4CCOCC4)nc3)cc12
viability (MRC5; MTT; 10 µM, 48 h): 68.1%

CO[C@]1([C@@H]2CSC(=O)N2CCCO)C[C@H]2C[C@@H](CC[C@H](C)/C=C\C=C\CC/C(C)=C\C(=O)O2)O1
IC50 (MDA-MB-231; MTT; 72 h): > 50 µM

O=C(c1ccc(F)cc1)c1c[nH]c2ncc(-c3ccc(N4CCNCC4)nc3)cc12
viability (MRC5; MTT; 10 µM, 48 h): 89.4%

COc1cc2c(cc1OS(N)(=O)=O)CCN(Cc1cc(Br)c(OC)c(OC)c1)C2
GI50 (MDA-MB-231; WST-1; 96 h): 30 nM
